Measured values reported in ChEMBL document CHEMBL1135816, “6-Aryl-1,4-dihydro-benzo[d][1,3]oxazin- 2-ones: a novel class of potent, selective, and orally active nonsteroidal progesterone receptor antagonists” (J Med Chem, 2002).
pIC50: −log10 of the molar value.

Experiments:
Progesterone receptor = molecular target: T1, Progesterone receptor (Homo sapiens, UniProt P06401); assay: Antagonist activity against progesterone receptor (PR) in an alkaline phosphatase assay in the T47D human breast carcinoma cell line; type: functional, cell-based
T1 sequence (P06401 whole entry): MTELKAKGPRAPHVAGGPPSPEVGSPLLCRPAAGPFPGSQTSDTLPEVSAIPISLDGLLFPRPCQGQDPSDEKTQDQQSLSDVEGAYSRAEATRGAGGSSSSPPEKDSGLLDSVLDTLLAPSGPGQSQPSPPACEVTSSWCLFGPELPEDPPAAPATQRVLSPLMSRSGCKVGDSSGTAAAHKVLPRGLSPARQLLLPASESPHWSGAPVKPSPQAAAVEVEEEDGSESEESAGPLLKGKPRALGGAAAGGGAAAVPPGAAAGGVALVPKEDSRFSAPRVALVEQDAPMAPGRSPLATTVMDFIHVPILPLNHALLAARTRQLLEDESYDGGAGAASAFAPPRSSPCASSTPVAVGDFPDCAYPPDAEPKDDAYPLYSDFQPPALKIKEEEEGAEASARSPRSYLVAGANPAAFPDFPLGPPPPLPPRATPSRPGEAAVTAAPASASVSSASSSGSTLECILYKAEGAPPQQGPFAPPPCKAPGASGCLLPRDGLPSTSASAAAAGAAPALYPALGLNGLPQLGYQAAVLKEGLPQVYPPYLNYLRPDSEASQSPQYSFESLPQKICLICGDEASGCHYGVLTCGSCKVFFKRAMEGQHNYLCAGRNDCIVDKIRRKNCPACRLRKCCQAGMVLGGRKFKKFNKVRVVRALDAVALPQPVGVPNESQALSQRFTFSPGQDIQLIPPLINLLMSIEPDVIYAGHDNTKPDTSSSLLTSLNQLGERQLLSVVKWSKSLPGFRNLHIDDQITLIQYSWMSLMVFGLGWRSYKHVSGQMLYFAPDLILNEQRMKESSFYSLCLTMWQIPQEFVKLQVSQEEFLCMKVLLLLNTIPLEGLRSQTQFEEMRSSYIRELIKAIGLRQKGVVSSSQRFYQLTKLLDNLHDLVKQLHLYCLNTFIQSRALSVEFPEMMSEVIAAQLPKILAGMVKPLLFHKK

[1] = Plasma clearance (Cl) for the compound in female rats for a dose of 1 mg/kg administered intravenously; type: ADME, organism-based; set-up: dose 1 mg/kg, route intravenous; settings: rat, iv, read-out: Clp (converted)
[2] = molecular target: T2, Progesterone receptor (Rattus norvegicus) (UniProt Q63449); assay: inhibitory activity against progesterone receptor (PR) in ovariectomized mature female rat complement C3 model; type: functional
T2 sequence (whole entry): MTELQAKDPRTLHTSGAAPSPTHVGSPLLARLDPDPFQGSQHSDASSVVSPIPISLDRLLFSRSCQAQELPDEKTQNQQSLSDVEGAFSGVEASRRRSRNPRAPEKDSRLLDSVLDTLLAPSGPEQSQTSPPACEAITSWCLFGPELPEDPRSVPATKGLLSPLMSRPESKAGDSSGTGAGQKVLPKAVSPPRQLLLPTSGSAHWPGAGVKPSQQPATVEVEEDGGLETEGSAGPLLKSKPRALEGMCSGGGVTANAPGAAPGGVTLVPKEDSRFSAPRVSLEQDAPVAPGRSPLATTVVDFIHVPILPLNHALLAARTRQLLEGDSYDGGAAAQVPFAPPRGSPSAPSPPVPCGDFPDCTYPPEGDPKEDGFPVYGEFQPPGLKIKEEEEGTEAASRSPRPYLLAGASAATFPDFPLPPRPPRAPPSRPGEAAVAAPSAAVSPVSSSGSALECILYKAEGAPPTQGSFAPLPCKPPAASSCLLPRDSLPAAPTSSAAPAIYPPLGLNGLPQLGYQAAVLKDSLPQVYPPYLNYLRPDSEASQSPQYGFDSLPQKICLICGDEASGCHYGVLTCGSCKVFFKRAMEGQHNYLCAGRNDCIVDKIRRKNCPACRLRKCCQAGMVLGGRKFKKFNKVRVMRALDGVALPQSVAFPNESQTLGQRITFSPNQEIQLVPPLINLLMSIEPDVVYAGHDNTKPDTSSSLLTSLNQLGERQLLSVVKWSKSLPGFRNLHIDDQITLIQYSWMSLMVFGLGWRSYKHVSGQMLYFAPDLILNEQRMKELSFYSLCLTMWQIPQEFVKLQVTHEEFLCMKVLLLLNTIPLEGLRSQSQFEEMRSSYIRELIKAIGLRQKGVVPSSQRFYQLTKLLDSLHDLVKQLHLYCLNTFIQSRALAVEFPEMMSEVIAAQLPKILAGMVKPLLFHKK
Procedure, shortened: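 Adult ovariectomized rats given oral doses; read-out is reversal of progestin down-regulation of estrogen-induced complement C3 synthesis in uterine epithelium. ED50 averaged from at least duplicate determinations.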

[3] = Area under the curve (AUC) for the compound in female rats for a dose of 1 mg/kg administered intravenously.; type: ADME, organism-based; set-up: dose 1 mg/kg, route intravenous; settings: rat, in vivo, iv
[4] = Half life in female rats for a dose of 1 mg/kg administered intravenously.; type: ADME, organism-based; set-up: dose 1 mg/kg, route intravenous; settings: rat, in vivo, iv

| clearance [1] [mL/min/kg] | AUC [3] [ng·h/mL] | half-life [4] [min] | SMILES | pIC50 (Progesterone receptor) | ED50 [2] [mg/kg] |
| --- | --- | --- | --- | --- | --- |
|  |  |  | CC1(C)OC(=O)Nc2ccc(-c3coc(C#N)c3)cc21 | 8.10 |  |
| 3.67 | 3690 | 462 | CC1(C)OC(=O)Nc2ccc(-c3cc(F)cc(C#N)c3)cc21 |  | 1 |
|  |  |  | CC1(C)OC(=O)Nc2ccc(-c3ccc(F)c(Cl)c3)cc21 | 7.64 | 2.5 |
